TRPC4 PAM: allosterically enhances the mouse TRPC4 cation channel; Q9QUQ5; HEK293 TRPC4beta/mu-opioid, DAMGO EC20, Fluo-4 Ca2+ flux; hits give high values; B-score at 10 µM; hit rate 0.42% among 310,000; AID 2227;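 active means B-score of calcium response area above 5 SD of library B-scores, with initial fluorescence ratio within 5 SD of library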;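 further: B-score of integrated fluorescence ratio over time as area under calcium response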
Kir21 block: Kir2.1 (mouse) channel inhibition; P35561; HEK293-Kir2.1, FluxOR thallium flux fluorescence; hits give low values; B-score at 10 µM; hit rate 0.85% among 310,000; AID 1672;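 active means fluorescence ratio B-score at or below minus 3 SD of library scores, with starting-brightness B-score within 2 SD, cut at about -4.2 in these data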;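 further: channel flux triggered by added potassium and thallium sulfate stimulus; B-score of peak minus minimum fluorescence over baseline after thallium stimulus; more negative B-score means stronger Kir2.1 block with less thallium influx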
Target sequence (P35561 whole entry, looked up): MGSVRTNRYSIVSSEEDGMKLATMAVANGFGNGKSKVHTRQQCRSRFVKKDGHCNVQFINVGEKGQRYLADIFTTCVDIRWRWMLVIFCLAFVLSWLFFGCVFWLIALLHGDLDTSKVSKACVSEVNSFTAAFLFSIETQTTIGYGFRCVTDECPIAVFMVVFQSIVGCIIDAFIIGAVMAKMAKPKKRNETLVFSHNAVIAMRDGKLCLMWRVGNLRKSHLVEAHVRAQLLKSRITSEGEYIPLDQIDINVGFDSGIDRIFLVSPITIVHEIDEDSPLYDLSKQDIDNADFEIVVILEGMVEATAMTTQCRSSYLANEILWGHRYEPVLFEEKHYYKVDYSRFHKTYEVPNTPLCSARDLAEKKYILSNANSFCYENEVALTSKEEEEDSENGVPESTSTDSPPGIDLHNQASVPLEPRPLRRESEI
TRPC4 block: blocks the mouse TRPC4 cation channel; HEK293 TRPC4beta/mu-opioid, DAMGO-evoked Fluo4 calcium flux; hits give low values; B-score at 10 µM; hit rate 0.39% among 300,000; AID 2247;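 active means B-score over 3 SD under the library average, no early fluorescence shift, positive overall ratio signal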
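Signal: kinetic Fluo4 fluorescence imaging of calcium influx. Material: stable TRPC4beta/mu-opioid receptor HEK293 cells. Probe or stimulus: DAMGO in two steps, submaximal then maximal.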
TRPC6 activator: mouse TRPC6 channel activation; HEK293-TRPC6 membrane potential dye fluorescence; hits give high values; hit rate 0.13% among 310,000; AID 2550; B-score at 10 µM;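 active means B-score of the integrated fluorescence ratio above library mean plus 3 SD, and starting fluorescence ratio within library mean plus 5 SD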;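 further: higher score means more depolarization so channel activation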
TRPC6 inh: inhibitors of mouse TRPC6 channel; Q61143; HEK293-TRPC6, membrane potential dye, ACh-evoked depolarization; hits give low values; B-score at 10 µM; hit rate 1.1% among 310,000;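 active means B-score under library mean minus 3 SD, initial fluorescence not abnormally high, positive integrated signal ratio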;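 further: B-score derived from integrated fluorescence ratio over the kinetic read; more negative B-score means stronger inhibition of depolarization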
TRPC4 act: activators of mouse TRPC4 channel. Q9QUQ5. HEK293 TRPC4beta/mu-opioid, Fluo4 calcium fluorescence; hits give high values. B-score at 10 µM. hit rate 0.49% among 310,000. AID 2237;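 active means B-score above 5 SD of library B-scores, and initial fluorescence ratio not above library mean plus 5 SD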;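 further: positive B-score marks a calcium rise read as TRPC4 activation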
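Assay system: HEK293 stable line with TRPC4beta plus mu-opioid receptor. Times: dye 45 min RT, read 110 s. Measured by: kinetic Fluo4 calcium fluorescence. Measure: B score of integrated ratio. Controls: assay buffer as low control, maximal DAMGO as high control.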
An asterisk follows results filed as active; i = inactive. Shown are actives, neighbours in structure and some others; about 3% of the full set was active somewhere.

SMILES	TRPC4 PAM	Kir21 block	TRPC4 block	TRPC6 activator	TRPC6 inh	TRPC4 act
COc1cc(CN2CCCC(CO)(Cc3ccccc3C)C2)cc2c1OCO2 (stereo not drawn)	i	-2.41	-6*	i	i	i
CCCCNCCOCCOc1ccc(Cl)cc1Br	i	-6.06*	i	i	i	i
CN1CCc2c(sc(NC(=O)c3ccc(S(=O)(=O)N4CCCC4)cc3)c2C(N)=O)C1	i	-1.79	i	i	-5.95*	i
Cc1c(Cl)c(C(=O)N2CCCC2)nn1C	i	0.19	i	i	i	i
CCN(CC1COc2ccccc2O1)S(=O)(=O)c1ccc(C)cc1 (stereo not drawn)	i	-4.84*	i	i	i	i
C/C(CC(=O)NC(C)(C)C)=N\NC(=O)COc1ccc(C)cc1Br	11*	-0.04	i	i	i	i
N=c1c(C(=O)NC2CCCCC2)cc2c(=O)n3ccccc3nc2n1CC1CCCO1 (stereo not drawn)	i	1.07	i	i	i	i
O=C(Cc1ccc([N+](=O)[O-])cc1)Nc1ccc2c(c1)OCO2	i	2.54	i	i	i	i
CCOC(=O)c1c(NC(=O)C2CCCO2)sc2c1CCC2 (stereo not drawn)	15*	-0.18	i	i	i	i
COCC(C)NC(C(=O)Nc1cccc(C(C)=O)c1)c1ccccc1 (stereo not drawn)	i	-1.9	i	i	i	i
Cc1ccc(C(=O)NNC(=O)C2CSC3(C)CCC(=O)N23)cc1 (stereo not drawn)	24*	-0.13	i	i	i	i
CCNC(=O)NC(=O)C(C)OC(=O)C(C)(C)Oc1ccc(Cl)cc1 (stereo not drawn)	i	-5.31*	i	i	i	i
CCc1nnc(NC(=O)c2nc3nc(C)cc(C)n3n2)s1	i	0.26	i	i	-5.51*	i
O=C(O)c1cccc(N2C(=O)CSC2c2c(F)cccc2Cl)c1 (stereo not drawn)	i	-0.85	i	i	i	i
Cc1cccc(/C=N/NC(=O)NC2CCCCC2)c1	i	-1.08	i	i	i	i
Cc1ccc(CSc2nnc([C@@H]3CCCN3C(=O)OC(C)(C)C)o2)cc1	i	-7.13*	i	i	i	i
COc1ccc(CN(C)C(=O)c2cccc(Oc3ccccc3)c2)c(OC)c1OC	i	-4.87*	i	i	i	i
COC(=O)c1ccsc1NC(=O)CN1CCN(c2ncccn2)CC1	i	1.74	i	i	i	i
CCOc1c(Br)cc(CNC2CCCCCCC2)cc1OC	i	-4.34*	-6*	i	i	i
Cc1cc(C)c(C)c(OCCCOc2cccc3cccnc23)c1	19*	-0.28	i	i	i	i
CN(C)C(CNC(=O)c1ccc(NC(=O)c2cccs2)cc1)c1ccccc1 (stereo not drawn)	i	-1.07	i	i	i	i
COC(=O)C1CCN(C(=O)CC(NC(=O)C(F)(F)F)c2cccs2)CC1 (stereo not drawn)	i	-0.44	i	i	i	i
CC(CCN1C(Nc2ccccc2)=NC[C@@H]1Cc1ccccc1)c1ccccc1 (stereo partly drawn)	i	-7.25*	i	i	i	i
O=C(NC1CCN(Cc2ccccc2)CC1)c1cc(-c2ccccn2)nc2ccccc12	i	-0.14	i	i	i	i
CCCCCCN1C=CC(=C2C(=O)c3ccccc3C2=O)C=C1	i	-1.14	i	i	i	i
SMILES	TRPC4 PAM	Kir21 block	TRPC4 block	TRPC6 activator	TRPC6 inh	TRPC4 act
Cc1ccc2nc(-c3ccc(NC(=S)NC4CC(C)(C)NC(C)(C)C4)cc3)sc2c1	i	-5.09*	i	i	i	i
O=C1CCCc2cc3c(cc21)CC1(C3)Cc2cc3c(cc2C1)C(=O)CCC3	i	-0.08	i	i	i	i
CN(C)C(CNC(=O)c1ccc2ccccc2n1)c1ccccc1 (stereo not drawn)	i	-1.15	i	i	i	100*
Cc1ccc(Cn2c(=N)c(C(=O)NC3CCCCC3)cc3c(=O)n4ccccc4nc32)cc1	20*	1.72	i	i	i	i
Cc1cccc(NC(=O)CNC(=O)c2ccc(-n3cncn3)c([N+](=O)[O-])c2)c1C	i	-0.72	i	i	i	i
N#CC1=C(S)N(c2ccccc2)C(c2ccc(-c3cc(Cl)ccc3Cl)o2)NC1=O (stereo not drawn)	i	-0.78	i	i	i	i
OC1(c2ccc(Cl)cc2)CN(c2ccccc2)C2=[N+]1CCS2 (stereo not drawn)	i	-0.97	i	i	i	75*
CCCCOc1ccc(S(=O)(=O)N2CCN(C)CC2)cc1	i	1.32	i	i	i	i
COc1cc(NC(=O)CN2C(=O)C(C)N(c3ccc(C)cc3)C2=O)cc(OC)c1 (stereo not drawn)	i	1.3	i	i	i	i
COc1cccc(OC)c1OCCOc1ccc(C(=O)c2ccccc2)cc1	i	-0.02	i	i	i	i
C/C(=N\N=C(N)N)c1ccc(Cl)cc1Cl	i	-7.15*	i	i	i	i
NNc1ccc(Cc2ccc(Cl)cc2Cl)nn1	15*	1.14	i	i	i	i
CCCNC(=O)OCCC12CC3CC(CC(C3)C1)C2	10*	0.03	i	i	i	i
CCOc1cc2nc(-c3ccc(OC)c(OC)c3)nc(N3CCOCC3)c2cc1OC	i	2.91	i	i	i	i
COc1ccccc1CNCc1cc(Br)ccc1OC	i	-6.05*	i	i	i	i
COc1cccc(C(=O)C2CCCN(C/C=C/c3ccccc3OC)C2)c1 (stereo not drawn)	i	0.02	i	i	i	i
CCc1ccc(C(=O)COC(=O)[C@@H](NC(N)=O)[C@@H](C)CC)cc1	i	-0.51	i	i	i	i
COc1ccc2c(c1OC)C(=O)OC2C1c2c(cc3c(c2OC)OCO3)CCN1C (stereo not drawn)	i	0.19	i	i	i	i
COc1ccc(CNCC(O)(c2ccc(F)cc2)c2ccc(F)cc2)cc1	i	-8.35*	i	i	i	i
C(=N\Nc1ccccc1)/c1nc2ccccc2s1	i	-1.66	i	i	i	i

Screening data deposited in PubChem by Johns Hopkins Ion Channel Center.
